Assay results taken from ChEMBL document CHEMBL1687827, “Profiling the Aspergillus fumigatus proteome in response to caspofungin” (2011).

Legend:
Format in all cases: functional
Aspergillus fumigatus [1] = assay: Induction of change in transcriptional repressor TupA/RocA, putative protein level in iTRAQ-118 labelled cell wall fraction of drug-susceptible Aspergillus fumigatus KU80 delta-akuB at 0.12 ug/ml after 24 hrs in YPD medium by MS (MS/MS) analysis relative to control
How it was run: (§1)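 Conidia (1 × 10⁵/ml) grown in YPD, 37°C, 225 rpm, ± 0.12 μg/ml caspofungin; filtrate taken as secreted fraction, French-press lysate 5,000 × g pellet as cell wall/plasma membrane. Trypsin digests 8-plex iTRAQ-labelled (drug-free channels as references), pooled, 2D-chromatography, MS/MS. Median-normalized; protein ratio = median of unique-peptide ratios, log2 normalized.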

Aspergillus fumigatus [2] = assay: Induction of change in Mn superoxide dismutase MnSOD protein level in iTRAQ114 labelled cell wall fraction of drug-susceptible Aspergillus fumigatus KU80 delta-akuB at 0.12 ug/ml after 24 hrs in YPD medium by MS (MS/MS) analysis relative to control
How it was run: (§2)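 Conidia at 1 × 10⁵/ml grown shaking at 37°C in YPD with or without 0.12 μg/ml caspofungin; mycelia filtered at 24 or 48 h. Secreted fraction taken from the filtrate; cell wall/plasma membrane pellet recovered after French-press lysis and a 5,000 × g spin. Proteins trypsin-digested and iTRAQ-labelled, drug vs no-drug channels at each time, then 2D LC-MS/MS. Protein ratio is the median of ratios from uniquely assigned peptides after median normalization.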

Aspergillus fumigatus [3] = assay: Induction of change in BYS1 domain protein, putative protein level in iTRAQ-118 labelled cell wall fraction of drug-susceptible Aspergillus fumigatus KU80 delta-akuB at 0.12 ug/ml after 24 hrs in YPD medium by MS (MS/MS) analysis relative to control; how it was run: as §2
Aspergillus fumigatus [4] = assay: Induction of change in molecular chaperone and allergen Mod-E/Hsp90/Hsp1 protein level in iTRAQ-116 labelled secreted fraction of drug-resistant Aspergillus fumigatus EMFR-S678P at 0.12 ug/ml after 48 hrs in YPD medium by MS (MS/MS) analysis relative to control
How it was run: (§3)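 Conidia at 1 × 10⁵/ml were grown at 37°C, shaking at 225 rpm, in YPD with or without 0.12 μg/ml caspofungin for 24 or 48 h. The culture filtrate was kept as the secreted fraction. Mycelia were lysed by French press in HEPES/glycerol/EDTA/PMSF/DTT buffer, and the 5,000 × g pellet was washed to give CW/PM. Proteins were reduced, alkylated and trypsin-digested at 37°C overnight, then iTRAQ-labelled and run by 2D LC-MS/MS. Ratios are the median of unique-peptide ratios, median-normalized, versus the no-drug control.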

Aspergillus fumigatus [5] = assay: Induction of change in 40S ribosomal protein S3Ae protein level in iTRAQ114 labelled cell wall fraction of drug-resistant Aspergillus fumigatus EMFR-S678P at 0.12 ug/ml after 24 hrs in YPD medium by MS (MS/MS) analysis relative to control; how it was run: as §3
Aspergillus fumigatus [6] = assay: Induction of change in 60S ribosomal protein L7 protein level in iTRAQ114 labelled cell wall fraction of drug-susceptible Aspergillus fumigatus KU80 delta-akuB at 0.12 ug/ml after 24 hrs in YPD medium by MS (MS/MS) analysis relative to control; how it was run: as §2
Aspergillus fumigatus [7] = assay: Induction of change in 14-3-3 family protein ArtA, putative protein level in iTRAQ-116 labelled secreted fraction of drug-susceptible Aspergillus fumigatus KU80 delta-akuB at 0.12 ug/ml after 48 hrs in YPD medium by MS (MS/MS) analysis relative to control; how it was run: as §2
Aspergillus fumigatus [8] = assay: Antifungal activity against drug-susceptible Aspergillus fumigatus KU80 delta-akuB assessed as change in hyphal morphology by RPMI medium; conditions: read-out: MEC
How it was run: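 CLSI M38-A2 broth microdilution, run in triplicate in RPMI or YPD medium as the line specifies. Caspofungin was dissolved in sterile water. The minimum effective concentration (MEC) was the lowest concentration giving a significant change in hyphal morphology visible to the eye.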

Aspergillus fumigatus [9] = assay: Induction of change in hypothetical protein locus AFUA_8G07100 level in iTRAQ-116 labelled secreted fraction of drug-susceptible Aspergillus fumigatus KU80 delta-akuB at 0.12 ug/ml after 48 hrs in YPD medium by MS (MS/MS) analysis relative to control; how it was run: as §1
Aspergillus fumigatus [10] = assay: Induction of change in alkaline serine protease protein level in iTRAQ114 labelled cell wall fraction of drug-susceptible Aspergillus fumigatus KU80 delta-akuB at 0.12 ug/ml after 24 hrs in YPD medium by MS (MS/MS) analysis relative to control; how it was run: as §2
Aspergillus fumigatus [11] = assay: Induction of change in Ribosomal protein S21e gene expression in drug-susceptible Aspergillus fumigatus KU80 delta-akuB at 0.12 ug/ml after 24 hrs in YPD medium by microarray analysis relative to control
How it was run: (§4)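 Mycelia grown in YPD ± 0.12 μg/ml caspofungin (1 × 10⁵ conidia/ml, 37°C, shaking) and harvested at 24 or 48 h. Total RNA extracted, DNase-treated and quality-checked; 2 μg labelled per TIGR SOP M007 and hybridized to whole-genome arrays. Three independent experiments with dye flip (6 replicates); drug vs untreated fold change.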

Aspergillus fumigatus [12] = assay: Induction of change in GNAT family acetyltransferase, putative protein level in iTRAQ-116 labelled secreted fraction of drug-resistant Aspergillus fumigatus EMFR-S678P at 0.12 ug/ml after 48 hrs in YPD medium by MS (MS/MS) analysis relative to control; how it was run: as §3
Aspergillus fumigatus [13] = assay: Induction of change in SUN domain protein (Uth1), putative protein level in iTRAQ-118 labelled cell wall fraction of drug-resistant Aspergillus fumigatus EMFR-S678P at 0.12 ug/ml after 24 hrs in YPD medium by MS (MS/MS) analysis relative to control; how it was run: as §3
Aspergillus fumigatus [14] = assay: Induction of change in 60s ribosomal protein L24, putative protein level in iTRAQ114 labelled cell wall fraction of drug-susceptible Aspergillus fumigatus KU80 delta-akuB at 0.12 ug/ml after 24 hrs in YPD medium by MS (MS/MS) analysis relative to control; how it was run: as §2
Aspergillus fumigatus [15] = assay: Induction of change in cytosolic small ribosomal subunit protein S12 protein level in iTRAQ114 labelled secreted fraction of drug-susceptible Aspergillus fumigatus KU80 delta-akuB at 0.12 ug/ml after 24 hrs in YPD medium by MS (MS/MS) analysis relative to control; how it was run: as §2
Aspergillus fumigatus [16] = assay: Induction of change in L-PSP endoribonuclease family protein (Hmf1), putative gene expression in drug-susceptible Aspergillus fumigatus KU80 delta-akuB at 0.12 ug/ml after 48 hrs in YPD medium by microarray analysis relative to control; how it was run: as §4
Aspergillus fumigatus [17] = assay: Induction of change in phosphoglycerate kinase PgkA, putative protein level in iTRAQ-118 labelled cell wall fraction of drug-resistant Aspergillus fumigatus EMFR-S678P at 0.12 ug/ml after 24 hrs in YPD medium by MS (MS/MS) analysis relative to control; how it was run: as §3
Aspergillus fumigatus [18] = assay: Induction of change in 60S ribosomal protein L27e protein level in iTRAQ-118 labelled cell wall fraction of drug-susceptible Aspergillus fumigatus KU80 delta-akuB at 0.12 ug/ml after 24 hrs in YPD medium by MS (MS/MS) analysis relative to control; how it was run: as §2

`CC[C@H](C)C[C@H](C)CCCCCCCCC(=O)N[C@H]1C[C@@H](O)[C@@H](NCCN)NC(=O)[C@@H]2[C@@H](O)CCN2C(=O)[C@H]([C@H](O)CCN)NC(=O)[C@H]([C@H](O)[C@@H](O)c2ccc(O)cc2)NC(=O)[C@@H]2C[C@@H](O)CN2C(=O)[C@H]([C@@H](C)O)NC1=O` [CASPOFUNGIN] was tested, and the “fold change (FC)” value (Aspergillus fumigatus [1]) was -2.1, the “fold change (FC)” value (Aspergillus fumigatus [2]) was -1.2 and the “fold change (FC)” value (Aspergillus fumigatus [3]) was -2.3. For the same molecule, the “fold change (FC)” value (Aspergillus fumigatus [4]) was -1.07, the “fold change (FC)” value (Aspergillus fumigatus [5]) was 1.07 and the “fold change (FC)” value (Aspergillus fumigatus [6]) was 2. The “fold change (FC)” value (Aspergillus fumigatus [7]) was -2, the minimal effective concentration (Aspergillus fumigatus [8]) was 0.25 µg/mL and the “fold change (FC)” value (Aspergillus fumigatus [9]) was 2.1. The “fold change (FC)” value (Aspergillus fumigatus [10]) was 1.3, the “fold change (FC)” value (Aspergillus fumigatus [11]) was 3.6 and the “fold change (FC)” value (Aspergillus fumigatus [12]) was -1.07. For the same molecule, the “fold change (FC)” value (Aspergillus fumigatus [13]) was 1.07, the “fold change (FC)” value (Aspergillus fumigatus [14]) was 1.5 and the “fold change (FC)” value (Aspergillus fumigatus [15]) was 1.5. The “fold change (FC)” value (Aspergillus fumigatus [16]) was -2.3, the “fold change (FC)” value (Aspergillus fumigatus [17]) was -1.15 and the “fold change (FC)” value (Aspergillus fumigatus [18]) was 2.6.
